Measured values as given in ChEMBL document CHEMBL3763088, “Design, synthesis, and biological evaluation of water-soluble amino acid prodrug conjugates derived from combretastatin, dihydronaphthalene, and benzosuberene-based parent vascular disrupting agents” (Bioorg Med Chem, 2016).
Several values for one entry are separate records, joined by “and”; a condition that tells them apart may be missing. Equal entries are not always repeated. Activity calls are given as the source filed them. The calls are words filed in the database; no cut-off is given here.

What was measured:
[1] = Cytotoxicity against human DU145 cells assessed as growth inhibition after 48 hrs by SRB assay; type: functional, DU-145
In short: (§1)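 Cells kept at 37 °C, 5% CO2, up to passage 15. Plated at 7500 cells/well in DMEM with 5% FBS and 1% gentamycin, grown 24 h, then given 10-fold serial dilutions for 48 h. Fixed with 10% TCA (final), SRB-stained, read at 540 nm, normalized at 630 nm. GI50 is the concentration halving net protein staining versus controls, taken from optical density data.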

NCI-H460 = assay: Cytotoxicity against human NCI-H460 cells assessed as growth inhibition after 48 hrs by SRB assay; type: functional; in short: as §1
MDA-MB-231 [2] = assay: Induction of tumor-specific vascular damage in luciferase expressing human MDA-MB-231 cells xenografted in SCID mouse assessed as reduction in light emission at 80 mg/kg at 24 hrs post dose by bioluminescence imaging assay (reference value: 24%); type: functional; details: MDA-MB-231, 24 h
Tubulin = Tubulin (Bos taurus, UniProt Q6B856+Q862L2+Q862F3); assay: Inhibition of bovine brain tubulin polymerization preincubated for 15 mins by spectrophotometric analysis
In short: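 Purified bovine brain tubulin, 1.0 mg/mL (10 μM), in 0.8 M monosodium glutamate pH 6.6 with 4% DMSO and varied compound. Temperature jumped from 0 to 30 °C; turbidity at 350 nm followed for 20 min.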

[3] = Cytotoxicity against human SKOV3 cells assessed as growth inhibition after 48 hrs by SRB assay; type: functional, SK-OV-3; in short: as §1
MDA-MB-231 [4] = assay: Induction of tumor-specific vascular damage in luciferase expressing human MDA-MB-231 cells xenografted in SCID mouse assessed as reduction in light emission at 80 mg/kg at 4 hrs post dose by bioluminescence imaging assay (reference value: 22%); type: functional; details: MDA-MB-231, 4 h
MDA-MB-231 [5] = assay: Induction of tumor-specific vascular damage in luciferase expressing human MDA-MB-231 cells xenografted in SCID mouse assessed as reduction in light emission at 80 mg/kg at 2 hrs post dose by bioluminescence imaging assay relative to control; type: functional; details: MDA-MB-231, 2 h
HUVEC = assay: Antivascular activity in HUVEC cells assessed as disruption of capillary-like network of tubules formation at 0.1 uM by matrigel assay; type: functional, cell-based; details: Homo sapiens
In short: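 HUVECs (124,000 per well in M200 with growth factors) plated on Matrigel (9.5 mg/mL) that had been set for 60 min at 37 °C. Cells incubated 16 h at 37 °C to form tubule networks. Then treated at 0.01, 0.1 or 1.0 μM and photographed, 9 fields/well with 40x objective.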

Tubulin (Bos taurus) [6] = target: T1, Tubulin (Bos taurus) (UniProt Q6B856+Q862L2+Q862F3); assay: Displacement of [3H]colchicine from bovine brain tubulin at 1 uM after 10 mins by scintillation counting analysis
In short: (§2)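 1.0 μM tubulin with 5.0 μM [3H]colchicine and inhibitor at 1.0 or 5.0 μM. Buffer: 5% DMSO, 1.0 M monosodium glutamate pH 6.6, 0.5 mg/mL BSA, 0.1 M glucose-1-phosphate, 1.0 mM MgCl2, 1.0 mM GTP. Incubated 10 min at 37 °C, stopped with ice-cold water, collected on DEAE-cellulose filters and scintillation counted. Corrected for filter binding without tubulin; % inhibition against no-inhibitor controls.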

Tubulin (Bos taurus) [7] = target: T1, Tubulin (Bos taurus); assay: Displacement of [3H]colchicine from bovine brain tubulin at 5 uM after 10 mins by scintillation counting analysis; in short: as §2
Leucine aminopeptidase [8] = target: T2, Leucine aminopeptidase (Sus scrofa, UniProt Q29571); assay: Prodrug conversion assessed as porcine leucine aminopeptidase-mediated compound cleavage by HPLC analysis; type: ADME; details: pig
T2 sequence (Q29571 whole entry): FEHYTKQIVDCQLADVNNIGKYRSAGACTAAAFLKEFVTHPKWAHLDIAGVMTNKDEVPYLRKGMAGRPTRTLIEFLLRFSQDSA
In short: (§3)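 Porcine kidney microsomal LAP; units defined with 24 mM L-leucine p-nitroanilide in 50 mM sodium phosphate pH 7.2 at 37 °C. Enzyme preincubated in the same buffer at 37 °C, then substrate added. Aliquots were quenched with acetonitrile on ice, centrifuged and run on C18 HPLC (acetonitrile/water, 0.05% TFA, 1.0 mL/min, 22 °C, diode-array UV). Cleavage % from the parent/prodrug peak-area ratio; amounts from calibration curves.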

Leucine aminopeptidase [9] = target: T2, Leucine aminopeptidase; assay: Activity at porcine leucine aminopeptidase by HPLC analysis; type: ADME; details: pig; in short: as §3
[10] = Retention time of the compound by HPLC analysis; type: physicochemical
In short: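 Reversed-phase C18 HPLC (4.6 × 150 mm, 5 μm) at 25 °C with diode-array detection at 190–400 nm. Acetonitrile against water or 0.1% TFA/water. Gradient 10% to 100% acetonitrile over 40 min, or in method C 10% acetonitrile for 5 min then to 100% over 5–25 min, at 1.0 mL/min.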

COc1ccc(/C=C\c2cc(OC)c(OC)c(OC)c2)c(N)c1N.Cl
GI50 [1]: 205 nM | GI50 (NCI-H460): 124 nM | inhibition in vivo at 80 mg/kg (MDA-MB-231 [2]): 79% | IC50 (Tubulin): 2300 nM | GI50 [3]: 22.8 nM | inhibition in vivo at 80 mg/kg (MDA-MB-231 [4]): 94% | inhibition in vivo at 80 mg/kg (MDA-MB-231 [5]): 95%

COc1ccc(/C=C\c2cc(OC)c(OC)c(OC)c2)c(N)c1N
Activity (HUVEC): Active | inhibition (Tubulin (Bos taurus) [6]): 55% and 46% | inhibition (Tubulin (Bos taurus) [7]): 87% and 86%

COc1ccc(/C=C\c2cc(OC)c(OC)c(OC)c2)c(NC(=O)[C@@H](N)CO)c1NC(=O)[C@@H](N)CO
GI50 [1]: 33600 nM | GI50 (NCI-H460): 24400 nM | Drug metabolism (Leucine aminopeptidase [8]): metabolite_notdetected | GI50 [3]: 25900 nM

COc1ccc(/C=C\c2cc(OC)c(OC)c(OC)c2)c(NC(=O)CN)c1.Cl
Activity (Leucine aminopeptidase [9]): 180 µM/min | GI50 [1]: 44.7 nM | GI50 (NCI-H460): 29.2 nM | Drug metabolism (Leucine aminopeptidase [8]): 100% | GI50 [3]: 48.5 nM

COc1ccc(/C=C\c2cc(OC)c(OC)c(OC)c2)c(NC(=O)[C@@H](N)CO)c1.Cl
Activity (Leucine aminopeptidase [9]): 1.2 µM/min | GI50 [1]: 48.4 nM | GI50 (NCI-H460): 31.7 nM | Drug metabolism (Leucine aminopeptidase [8]): 62% | GI50 [3]: 51.6 nM

COc1ccc(/C=C\c2cc(OC)c(OC)c(OC)c2)c(NC(=O)[C@@H](N)CO)c1
GI50 ([1]; Homo sapiens, DU-145, 48 h): 34.7 nM | GI50 (NCI-H460; Homo sapiens, NCI-H460, 48 h): 33.3 nM | GI50 ([3]; Homo sapiens, SK-OV-3, 48 h): 39.5 nM

COc1ccc2c(c1NC(=O)CN)CCCC=C2c1cc(OC)c(OC)c(OC)c1
GI50 ([1]; Homo sapiens, DU-145, 48 h): 507 nM | GI50 (NCI-H460; Homo sapiens, NCI-H460, 48 h): 566 nM | GI50 ([3]; Homo sapiens, SK-OV-3, 48 h): 195 nM

COc1ccc(/C=C/c2cc(OC)c(OC)c(OC)c2)c(NC(=O)[C@H](N)CO)c1.Cl
GI50 ([1]; Homo sapiens, DU-145, 48 h): 4550 nM | GI50 (NCI-H460; Homo sapiens, NCI-H460, 48 h): 2240 nM | Drug metabolism (Leucine aminopeptidase [8]): 90% | GI50 ([3]; Homo sapiens, SK-OV-3, 48 h): 2290 nM

COc1ccc(/C=C\c2cc(OC)c(OC)c(OC)c2)c(NC(=O)CN)c1
GI50 ([1]; Homo sapiens, DU-145, 48 h): 43.6 nM | GI50 (NCI-H460; Homo sapiens, NCI-H460, 48 h): 53.2 nM | GI50 ([3]; Homo sapiens, SK-OV-3, 48 h): 32.3 nM

COc1ccc2c(c1NC(=O)[C@@H](N)CO)CCC=C2c1cc(OC)c(OC)c(OC)c1
GI50 ([1]; Homo sapiens, DU-145, 48 h): 40600 nM | GI50 (NCI-H460; Homo sapiens, NCI-H460, 48 h): 31100 nM | GI50 ([3]; Homo sapiens, SK-OV-3, 48 h): 13700 nM

COc1ccc2c(c1NC(=O)CN)CCCC=C2c1cc(OC)c(OC)c(OC)c1.Cl
Activity (Leucine aminopeptidase [9]): 0.12 µM/min | GI50 [1]: 773 nM | GI50 (NCI-H460): 567 nM | Drug metabolism (Leucine aminopeptidase [8]): 100% | GI50 [3]: 203 nM

COc1ccc2c(c1N)CCC=C2c1cc(OC)c(OC)c(OC)c1
Retention_time [10]: 12.1 min

COc1ccc(/C=C\c2cc(OC)c(OC)c(OC)c2)c(N)c1
inhibition (Tubulin (Bos taurus) [6]): 55% | inhibition (Tubulin (Bos taurus) [7]): 88% and 75%

COc1ccc2c(c1NC(=O)CN)CCC=C2c1cc(OC)c(OC)c(OC)c1
GI50 ([1]; Homo sapiens, DU-145, 48 h): 50.1 nM | GI50 (NCI-H460; Homo sapiens, NCI-H460, 48 h): 36.5 nM | GI50 [3]: 13.8 nM
